“Also recorded” adds a separate entry of the source. Marks after values point to notes of the source that are not given here.
Columns and labels:
[1] = system: orthotopic patient-derived xenograft model; settings: continuous administration, preclinical; cited from earlier work
[2] = system: recurrent/progressive IDH1-mutant (R132) glioma; assay: Tumor response by RANO / RANO-LGG, PFS, treatment duration; type: in vivo, human; settings: for Duration of CR: still on treatment
Procedure, shortened: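 MRI was performed every 6 weeks. Investigators classed tumors at enrollment as contrast-enhancing (assessed by RANO) or non-enhancing (assessed by RANO-LGG). Longest and orthogonal diameters were measured on the largest FLAIR/T2 slice. Best overall response required a confirmatory scan at least 4 weeks later. ORR counted CR, PR and MR. PFS ran from first dose to progression or death. Dosing was oral twice daily, continued until progression or intolerable toxicity.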

[3] = DS-1001 concentration in resected tumor tissue, plasma and CSF; type: in vivo, human; settings: for DS-1001 concentration in resected tumor tissue: free form
Procedure, shortened: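 Drug levels were measured by validated LC-MS/MS and expressed as the free form. CSF was collected at screening and on cycle 1 day 15 (±3 days). Resected tumor and matched plasma were taken on the day of salvage surgery, after oral twice-daily dosing continued until surgery. Where a patient gave several tumor samples, the range is given. The brain/plasma ratio used the matched plasma sample.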

[4] = system: D-2-hydroxyglutarate (D-2-HG); assay: D-2-HG concentration in resected tumor tissue; type: in vivo, human
Procedure, shortened: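 Patients with IDH1-R132 glioma who were scheduled for salvage surgery after progression took the oral test compound twice daily until surgery. Tumor was resected on the day of surgery, homogenized in 0.1 w/v% bovine serum albumin solution, and derivatized with diacetyl-l-tartaric anhydride. D-2-HG was then quantified by LC-MS/MS against a commercial D-2-HG reference standard. On-treatment values were compared with matched archived frozen tumor from previous surgery, where available.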

[5] = Plasma pharmacokinetics of DS-1001; type: in vivo, human; settings: for Increase in Cmax and AUC0-8 h with dose: day 1 and day 8 of cycle 1
[6] = mice, preclinical; cited from earlier work
Safety evaluation = type: in vivo, human
Procedure, shortened: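 Adults (≥20 years) with recurrent/progressive grade 2-4 IDH1-R132 glioma received oral twice-daily dosing in 21-day cycles at 125-1400 mg (six levels). Escalation used a modified continual reassessment method (Bayesian logistic regression, overdose control) with cohorts of 3-6 patients and DLT assessment over the 21-day cycle. TEAEs were recorded up to 28 days after the last dose, graded by CTCAE v4.0 and counted once per patient at worst severity. LVEF was monitored by echocardiography or MUGA.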

[7] = 12 non-enhancing tumors, RANO-LGG
[8] = non-enhancing (n = 12), RANO-LGG
[9] = Patient #003, 500 mg bid, 16.9 h after last dose
[10] = Patient #006, 700 mg bid, 7.2 h after last dose

SMILES: Cc1cn(C(=O)c2c(-c3c(Cl)cc(Cl)cc3Cl)noc2C(C)(C)F)c2cccc(/C=C/C(=O)O)c12 [DS-1001]
- D-2-HG [1]: D-2-HG reduction
- Tumor growth [1]: Tumor growth inhibition
- Response by 1p/19q codeletion status ([2]; 1p/19q-codeleted vs non-codeleted): Measurable response was observed in both 1p/19q-codeleted and non-codeleted cases
- Number of MRs [2, 7]: 3
- Number of PRs [2, 7]: 1
- Number of CRs ([2]; 35 enhancing tumors, RANO): 2
- Number of PRs ([2]; 35 enhancing tumors, RANO): 4
- Median response duration ([2]; both lesion types): has not been reached
- Doses at which responses were observed ([2]; data limited): ≥ 125 mg bid
- Confirmed best overall response: complete response ([2]; enhancing (n = 35), RANO): 2 (5.7) n (%)
- Confirmed best overall response: partial response ([2]; enhancing (n = 35), RANO): 4 (11.4) n (%)
- Confirmed best overall response: progressive disease ([2]; enhancing (n = 35), RANO): 17 (48.6) n (%)
- Confirmed best overall response: stable disease ([2]; enhancing (n = 35), RANO): 11 (31.4) n (%)
- Objective response rate ([2]; enhancing (n = 35), RANO): 6 (17.1) n (%)
- Confirmed best overall response: not evaluated ([2]; enhancing (n = 35), treatment discontinued before first response assessment): 1 (2.9)^b n (%)
- Median progression-free survival ([2]; enhancing glioma cohort, all doses, 95% CI 6.1 to 17.7 weeks): 10.4 weeks
- Median progression-free survival ([2]; enhancing glioma cohort, 95% CI 6.1 to 17.7 months (abstract)): 10.4 months
- Patients with tumor measurements decreased from baseline ([2]; enhancing tumors, 15 of 35): 42.9%
- Objective response rate ([2]; enhancing tumors, RANO): 17.1%
- Confirmed best overall response: not evaluated ([2]; non-enhancing (n = 12)): 0 (0.0) n (%)
- Confirmed best overall response: complete response [2, 8]: 0 (0.0) n (%)
- Confirmed best overall response: minor response [2, 8]: 3 (25.0) n (%)
- Confirmed best overall response: partial response [2, 8]: 1 (8.3) n (%)
- Confirmed best overall response: progressive disease [2, 8]: 0 (0.0) n (%)
- Confirmed best overall response: stable disease [2, 8]: 8 (66.7) n (%)
- Objective response rate [2, 8]: 4 (33.3) n (%)
- Median progression-free survival ([2]; non-enhancing glioma cohort, 95% CI 24.1 to not reached): not reached
- Patients with tumor measurements decreased from baseline ([2]; non-enhancing tumors, 11 of 12): 91.7%
- Objective response rate ([2]; non-enhancing tumors, RANO-LGG): 33.3%
- Duration of CR ([2]; patient with IDH1-mutant anaplastic oligodendroglioma): approximately 95 weeks
- Duration of CR ([2]; patient with astrocytoma (IDH-mutant, grade 4)): approximately 174 weeks
- Brain/plasma concentration ratio [3, 9]: 0.77
- DS-1001 concentration in resected tumor tissue [3, 9]: 5720 ng/g tissue
- Brain/plasma concentration ratio ([3]; Patient #004, 500 mg bid, 4.1, 4.2 h after last dose): 0.19
- Brain/plasma concentration ratio [3, 10]: 0.58
- DS-1001 concentration in resected tumor tissue [3, 10]: 6130 ng/g tissue
- DS-1001 in CSF ([3]; day 15 of cycle 1): appeared in CSF
- Brain / tumor distribution of DS-1001 ([3]; resected tumor samples, salvage surgery): favorable brain distribution; also recorded: a high drug concentration was detected in all resected tumor samples
- D-2-HG in on-treatment tumor tissue versus pre-treatment samples ([4]; 125 mg bid): significantly lower levels of D-2-HG compared with the pre-treatment samples
- D-2-HG in on-treatment tumor tissue versus archived samples ([4]; seven on-treatment samples, 125-700 mg bid): significantly lower amount of D-2-HG compared with pre-study archived samples; also recorded: extremely low compared with matched archived samples; also recorded: lower than archived samples; also recorded: significantly low levels of D-2-HG
- Increase in Cmax and AUC0-8 h with dose ([5]; 125 to 700 mg bid): approximately dose-proportional
- Increase in Cmax and AUC0-8 h with dose ([5]; 700 to 1400 mg bid): less than dose-proportional
- Median Tmax across dose range ([5]; day 1 of cycle 1, 125-1400 mg bid): 2 to 6 h
- Median Tmax across dose range ([5]; day 8 of cycle 1, 125-1400 mg bid): 2 to 4 h
- Steady-state levels achieved (plasma trough plateau) ([5]; most dose levels, except 1400 mg bid, data not shown): ≤ 4 days
- Distribution to the brain [6]: good distribution to the brain
- Patients with at least 1 AE of any grade or causality (Safety evaluation; 45 of 47): 95.7%
- Tolerability / safety profile (Safety evaluation; 125-1400 mg bid oral): well tolerated; also recorded: favorable safety profile
- Maximum tolerated dose (MTD) (Safety evaluation; 125-1400 mg bid oral, highest dose level 1400 mg bid): not reached
- Alanine aminotransferase increased, all grades (Safety evaluation; N = 47): 4 (8.5) n (%)
- Alanine aminotransferase increased, grade 3 (Safety evaluation; N = 47): 3 (6.4) n (%)
- All AEs, grade 3 (Safety evaluation; N = 47): 20 (42.6) n (%)
- Alopecia, all grades (Safety evaluation; N = 47): 13 (27.7) n (%)
- Alopecia, grade 3 (Safety evaluation; N = 47): 0 n (%)
- Arthralgia, all grades (Safety evaluation; N = 47): 13 (27.7) n (%)
- Arthralgia, grade 3 (Safety evaluation; N = 47): 1 (2.1) n (%)
- Aspartate aminotransferase increased, all grades (Safety evaluation; N = 47): 3 (6.4) n (%)
- Aspartate aminotransferase increased, grade 3 (Safety evaluation; N = 47): 2 (4.3) n (%)
- Back pain, all grades (Safety evaluation; N = 47): 10 (21.3) n (%)
- Back pain, grade 3 (Safety evaluation; N = 47): 0 n (%)
- Decreased appetite, all grades (Safety evaluation; N = 47): 5 (10.6) n (%)
- Decreased appetite, grade 3 (Safety evaluation; N = 47): 0 n (%)
- Diarrhea, all grades (Safety evaluation; N = 47): 22 (46.8) n (%)
- Diarrhea, grade 3 (Safety evaluation; N = 47): 2 (4.3) n (%)
- Dose interruption due to arthralgia (Safety evaluation; N = 47): 10.6%
- Dose interruption due to neutrophil count decreased (Safety evaluation; N = 47): 12.8%
- Dose reduction associated with alanine aminotransferase increased (Safety evaluation; N = 47): 4.3%
- Dose reduction associated with arthralgia (Safety evaluation; N = 47): 10.6%
- Dose reduction associated with back pain (Safety evaluation; N = 47): 6.4%
- Dose reduction associated with neck pain (Safety evaluation; N = 47): 2.1%
- Dose reduction associated with neutrophil count decreased (Safety evaluation; N = 47): 6.4%
- Dose reduction associated with white blood cell count decreased (Safety evaluation; N = 47): 4.3%
- Dry skin, all grades (Safety evaluation; N = 47): 10 (21.3) n (%)
- Dry skin, grade 3 (Safety evaluation; N = 47): 0 n (%)
- Feces soft, all grades (Safety evaluation; N = 47): 6 (12.8) n (%)
- Feces soft, grade 3 (Safety evaluation; N = 47): 0 n (%)
- Grade 4 or 5 AEs or serious drug-related AEs (Safety evaluation; N = 47): No grade 4 or 5 AEs or serious drug-related AEs were reported
- Headache, all grades (Safety evaluation; N = 47): 11 (23.4) n (%)
- Headache, grade 3 (Safety evaluation; N = 47): 1 (2.1) n (%)
- Hypophosphatemia, all grades (Safety evaluation; N = 47): 2 (4.3) n (%)
- Hypophosphatemia, grade 3 (Safety evaluation; N = 47): 2 (4.3) n (%)
- Nasopharyngitis, all grades (Safety evaluation; N = 47): 7 (14.9) n (%)
- Nasopharyngitis, grade 3 (Safety evaluation; N = 47): 0 n (%)
- Nausea, all grades (Safety evaluation; N = 47): 12 (25.5) n (%)
- Nausea, grade 3 (Safety evaluation; N = 47): 0 n (%)
- Neutrophil count decreased, all grades (Safety evaluation; N = 47): 7 (14.9) n (%)
- Neutrophil count decreased, grade 3 (Safety evaluation; N = 47): 6 (12.8) n (%)
- Patients with TEAEs associated with dose reduction (Safety evaluation; N = 47): 27.7%
- Patients with at least 1 dose interruption due to TEAEs (Safety evaluation; N = 47): 57.4%
- Patients with at least 1 grade 3 AE (TEAE) (Safety evaluation; N = 47): 42.6%
- Pruritus, all grades (Safety evaluation; N = 47): 14 (29.8) n (%)
- Pruritus, grade 3 (Safety evaluation; N = 47): 0 n (%)
- Rash, all grades (Safety evaluation; N = 47): 11 (23.4) n (%)
- Rash, grade 3 (Safety evaluation; N = 47): 0 n (%)
- Skin hyperpigmentation, all grades (Safety evaluation; N = 47): 25 (53.2) n (%)
- Skin hyperpigmentation, grade 3 (Safety evaluation; N = 47): 0 n (%)
- Vomiting, all grades (Safety evaluation; N = 47): 9 (19.1) n (%)
- Vomiting, grade 3 (Safety evaluation; N = 47): 0 n (%)
- White blood cell count decreased, all grades (Safety evaluation; N = 47): 3 (6.4) n (%)
- White blood cell count decreased, grade 3 (Safety evaluation; N = 47): 3 (6.4) n (%)
- Alanine aminotransferase increased, grade 3 (Safety evaluation; N = 47, text): 6.4%
- Alopecia, any grade (Safety evaluation; N = 47, text): 27.7%
- Arthralgia, any grade (Safety evaluation; N = 47, text): 27.7%
- Aspartate aminotransferase increased, grade 3 (Safety evaluation; N = 47, text): 4.3%
- Back pain, any grade (Safety evaluation; N = 47, text): 21.3%
- Diarrhea, any grade (Safety evaluation; N = 47, text): 46.8%
- Diarrhea, grade 3 (Safety evaluation; N = 47, text): 4.3%
- Dry skin, any grade (Safety evaluation; N = 47, text): 21.3%
- Headache, any grade (Safety evaluation; N = 47, text): 23.4%
- Hypophosphatemia, grade 3 (Safety evaluation; N = 47, text): 4.3%
- Nausea, any grade (Safety evaluation; N = 47, text): 25.5%
- Neutrophil count decreased, grade 3 (Safety evaluation; N = 47, text): 12.8%
- Pruritus, any grade (Safety evaluation; N = 47, text): 29.8%
- Rash, any grade (Safety evaluation; N = 47, text): 23.4%
- Skin hyperpigmentation, any grade (Safety evaluation; N = 47, text): 53.2%
- White blood cell count decreased, grade 3 (Safety evaluation; N = 47, text): 6.4%
- Dose-limiting toxicity (DLT) (Safety evaluation; at 1000 mg bid): One DLT, grade 3 white blood cell count decreased
- Dose modification due to pain (Safety evaluation; doses ≤250 mg bid): no dose modification due to pain
- Dose modification due to pain (Safety evaluation; doses ≥500 mg bid): most patients who received long-term administration of DS-1001 required dose modifications due to episodes of pain
- Discontinued due to an AE (alanine aminotransferase increased) (Safety evaluation; of 39 patients who discontinued): 1 patients
- All AEs, all grades (Safety evaluation; safety analysis set N = 47): 45 (95.7) n (%)

Reference: paper PMC9925696 (Neuro-Oncology, 2022)
